Most compounds without a hit are left out; they make up all but 2.7% or so of the library.
MC4R antag cAMP – antagonists of human melanocortin 4 receptor (MC4R); P32245; MC4R-expressing cells, MTII-stimulated cAMP, LANCE TR-FRET; inhibition, % at 6.5 µM; 360,000 compounds, 0.48% hits; AID 540295;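 active means inhibition above its plate's cutoff, the mean of tested wells on that plate plus 3 SD, cut at about 29% in these data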;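 further: 0% = Melanotan II alone and 100% = Melanotan II plus saturating MCL0020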
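system = U2OS cells with stable human MC4R expression | also added = Melanotan II challenge after compound preincubation | dosing = one concentration, 6.5 µM nominal | incubation = compound 30 min, challenge 1 h, detection 1 h | measured by = TR-FRET with Eu-cAMP and labeled anti-cAMP, 671 nm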
HTR2A ag – mouse HTR2A agonism via beta-arrestin recruitment; activation, % at 7.6 µM; CHO-K1 mHTR2A beta-arrestin complementation, luminescence; percent of 30 µM serotonin response; AID 624169; 360,000 compounds, 0.66% hits; P35363;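 active means activation above a run cutoff, the mean activation of all tested compounds plus 3 SD, cut at about 14% in these data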;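 further: 0% = plate median of compound wells and 100% = 30 µM serotonin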
Target sequence (P35363 whole entry, looked up): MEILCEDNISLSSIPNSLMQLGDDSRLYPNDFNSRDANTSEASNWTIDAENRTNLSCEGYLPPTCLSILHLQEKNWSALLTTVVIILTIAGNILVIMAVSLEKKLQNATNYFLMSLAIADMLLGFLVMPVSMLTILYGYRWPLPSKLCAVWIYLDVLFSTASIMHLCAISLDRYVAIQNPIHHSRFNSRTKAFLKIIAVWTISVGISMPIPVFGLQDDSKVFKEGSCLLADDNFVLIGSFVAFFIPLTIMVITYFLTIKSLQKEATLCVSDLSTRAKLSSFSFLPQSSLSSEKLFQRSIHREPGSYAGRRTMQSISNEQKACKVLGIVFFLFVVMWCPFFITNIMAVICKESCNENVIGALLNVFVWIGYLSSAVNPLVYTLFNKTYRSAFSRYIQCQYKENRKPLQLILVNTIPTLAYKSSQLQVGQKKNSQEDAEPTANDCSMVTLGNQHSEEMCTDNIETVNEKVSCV
PREPL inh – inhibitors of human prolyl oligopeptidase-like enzyme PREPL. Q4J6C6. inhibition, % at 5.96 µM. 320,000 compounds, 0.68% hits. recombinant PREPL, fluorescence polarization activity-based probe; in the data active means inhibition above about 43%;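 further: 0% = enzyme with DMSO and 100% = wells lacking enzyme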
NTR1 agonist – agonists of human neurotensin receptor NTR1; NTR1-U2OS beta-arrestin-GFP spot imaging, agonist mode; 330,000 compounds, 0.17% hits; activation, % at 20 µM; P30989;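 active means activation at or above 40% of the spot to cytoplasm intensity ratio, with at least 20 cells analyzed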;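 further: 0% = DMSO without peptide and 100% = 100 nM NTR1 peptide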
Lipid droplet – hepatic lipid droplet formation modulation; AML12 mouse hepatocytes, oleate lipid droplets, BODIPY imaging; inhibition, % at 6.5 µM; 240,000 compounds, 0.4% hits; AID 1656;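 active means lipid droplet intensity inhibited by at least 50%, with more than 500 cells counted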
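Assay system: AML12 hepatocytes (mouse) / Also added: 100 µM oleic acid challenge / Times: overnight treatment with compound plus oleate / Detection: high-content imaging of BODIPY-stained droplets and DAPI nuclei / Evaluation: % inhibition of lipid droplet signal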
MC4R barr agon – human MC4R agonism via beta-arrestin; P32245; U2OS MC4R beta-arrestin complementation, luminescence; percent of melanotan II response, DMSO zero; activation, % at 8.9 µM; 360,000 compounds, 0.98% hits; AID 540308;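 active means activation above a per-plate cutoff, the mean activation of sample wells on that plate plus 3 SD, cut at about 8% in these data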
NTR1 ag confirm – confirmation of agonists of human NTR1. shares compounds with NTR1 agonist. NTR1-U2OS beta-arrestin-GFP translocation imaging. activation, % at 20 µM. 480 compounds, 38% hits. AID 504550;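 active means mean activation at 20 µM of at least 40%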;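 further: 0% = DMSO without peptide and 100% = 100 nM NTR1 peptide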
An asterisk follows results filed as active; nt = no result shown.

SMILES | MC4R antag cAMP | HTR2A ag | PREPL inh | NTR1 agonist | Lipid droplet | MC4R barr agon | NTR1 ag confirm
Oc1ccc(-c2cc(-c3ccc(O)cc3)nc(-c3ccccc3)n2)cc1 | -0.6 | -4.5 | -2.3 | 52.5* | nt | 1.2 | 57.3*
COc1ccccc1CNC(=O)CN1C(=O)NC(C)(c2ccc(C)cc2)C1=O (configuration not stated) | 1.7 | -3.0 | 1.4 | 47.0* | 24.9 | 0.9 | -1.8
O=C(Cc1ccc(Cl)cc1)NC(=S)Nc1ccccc1N1CCOCC1 | 1.8 | -0.5 | 12.3 | 44.6* | 35.7 | -2.1 | 15.6
CCOC(=O)c1ccc(NC(=O)C2CCCN(S(=O)(=O)c3ccc(F)cc3)C2)cc1 (configuration not stated) | -4.0 | 4.0 | 3.3 | 53.4* | 4.1 | -0.8 | 22.2
Cc1cccc(NC(=O)c2nc[nH]c2C(=O)N[C@@H](C)c2ccccc2)c1 | 7.5 | 1.1 | -5.6 | 50.5* | nt | 0.1 | 37.5
Cc1ccc(NC(=O)c2cc(-n3cnnc3)ccc2Cl)cc1 | 2.0 | -1.1 | -8.8 | 1.3 | 2.1 | -1.4 | nt
O=C(c1ccco1)N1CCC(c2nc3ccccc3[nH]2)CC1 | 0.4 | 2.8 | -12.6 | 0.9 | nt | -3.4 | nt
Nc1nonc1N/N=C/c1c(O)ccc2ccccc12 | -4.8 | -2.1 | 1.9 | 4.9 | 5.3 | -0.2 | nt
Cc1ccc(OCC(=O)N/N=C\c2cn(Cc3ccccc3)c3ccccc23)cc1C | 13.4 | 1.5 | 9.4 | 40.6* | -12.3 | -0.2 | 5.1
Nc1[nH]ncc1S(=O)(=O)c1ccccc1 | 16.1 | 2.3 | 6.0 | -0.6 | 2.8 | -1.8 | nt
Cc1nnc2n1N=C(c1ccc(F)cc1F)CS2 | 11.2 | -1.3 | -0.4 | 2.9 | nt | -0.8 | nt
O=C(N[C@@H](Cc1ccccc1)C(=O)O)c1c(F)c(F)c(F)c(F)c1F | 9.0 | -3.6 | 11.2 | -8.7 | -2.0 | -0.4 | nt
CC1CCCC(C)N1C(=O)COC(=O)CNC(=O)c1ccccc1F (configuration not stated) | 13.0 | -1.8 | 7.2 | 2.6 | nt | -2.3 | nt
COc1cc([N+](=O)[O-])ccc1NC(=O)Nc1nc2c(s1)CCCC2 | 5.9 | 3.7 | 10.6 | 42.6* | 22.4 | 0.0 | 17.7
Cc1noc(NS(=O)(=O)c2ccc(NC(=O)c3ccccc3NS(=O)(=O)c3ccc(F)c(F)c3)cc2)c1C | 7.1 | -1.3 | nt | nt | nt | -1.0 | nt
CCCCCc1cc(=O)oc2c(C(CCN3CCCCC3)c3ccc(OC)cc3)c(OC)cc(OC)c12 (configuration not stated) | 11.6 | -10.6 | 15.9 | 48.3* | 16.4 | 2.6 | 61.0*
Oc1ccc(/C=N/Nc2nc(N3CCCCCC3)nc(N3CCCCCC3)n2)c(O)c1 | 15.6 | -0.8 | 0.1 | 43.6* | 3.1 | 2.2 | 39.2
Cc1cc(Br)c2c(c1)/C(=C/C(=O)c1cccs1)C(=O)N2 | -1.6 | 5.5 | -6.2 | 62.6* | 0.9 | 6.2 | 41.4*
CCCCn1c(=S)[nH]c2ccc(N3CCOCC3)cc2c1=O | nt | nt | 6.2 | 4.4 | 2.2 | nt | nt
CC(C)=CCC/C(C)=C/CNC(=O)C[C@H]1C[C@H](C(=O)N2CCOCC2)[C@@]2(CCC3CCCC3)c3[nH]c4cc(-c5ccco5)ccc4c3CCN2C1=O | 12.8 | 11.4 | nt | 6.7 | nt | -0.4 | nt
CC(C)S(=O)(=O)c1csc(NC(=O)Nc2cccc([N+](=O)[O-])c2)c1Cl | 1.6 | 2.0 | 19.6 | 50.4* | -8.0 | -1.5 | 10.6
O=C(COC(=O)c1cc[n+]([O-])cc1)Nc1ccc(Cl)cc1Cl | 5.4 | -3.0 | 10.4 | -1.6 | nt | -1.4 | nt
Cc1ccc(S(=O)(=O)N(C)C)cc1NC(=O)CSc1ncc(C(F)(F)F)cc1Cl | 8.7 | 3.5 | 24.0 | -0.6 | -3.7 | -0.3 | nt
O=S(=O)(NCC(Nc1ccccc1)c1ccccc1)c1ccc(Cl)cc1 (configuration not stated) | 14.1 | 0.2 | 8.5 | 43.9* | -24.0 | 4.2 | 7.5
CCC(C)Sc1cccc(-c2nc3ccccn3c2NCc2ccccc2)c1 (configuration not stated) | 13.2 | -1.3 | 21.4 | 40.3* | nt | 4.5 | -4.4
SMILES | MC4R antag cAMP | HTR2A ag | PREPL inh | NTR1 agonist | Lipid droplet | MC4R barr agon | NTR1 ag confirm
CCc1ccc2c(c1)/C(=C/C(=O)c1cccs1)C(=O)N2 | -0.4 | 2.7 | 10.2 | 41.6* | nt | -2.5 | 56.9*
COc1ccccc1C(=O)NCC(=O)OCC(=O)N1CC(C)OC(C)C1 (configuration not stated) | 10.7 | -1.1 | nt | -1.2 | nt | -0.6 | nt
O=C(CN(c1cccc(C(F)(F)F)c1)S(=O)(=O)c1ccc(Cl)c([N+](=O)[O-])c1)NCc1ccccc1 | 14.0 | 2.1 | -1.9 | 42.9* | 2.2 | -1.3 | -0.2
CNC(=O)c1cccc(NC(=O)c2cc(-c3ccccc3)nc3c2cnn3C(C)C)c1 | 1.2 | -2.8 | -10.5 | 55.0* | nt | -1.6 | 33.3
CCOc1ccc(NC(=S)N(CCc2c(C)[nH]c3ccccc23)Cc2ccco2)cc1 | 11.8 | 3.2 | 3.3 | 0.2 | -31.2 | -0.6 | nt
CSc1nc(N)nc(SCC(=O)C23CC4CC(CC(C4)C2)C3)c1C#N | -12.5 | 1.9 | -12.9 | 44.8* | -14.5 | 1.4 | 13.2
O=C1CC(N(CCc2ccccc2)C(=S)Nc2ccccc2)C(=O)N1c1ccc(Br)cc1 (configuration not stated) | 19.2 | -2.4 | 0.9 | 60.2* | 4.2 | -0.2 | 23.3
COCCCC1CCN(C(=O)C2CCC(=O)N(CCc3cccc(F)c3)C2)CC1 (configuration not stated) | 7.8 | -0.8 | 10.1 | 0.2 | -0.5 | -1.4 | nt
COCCC(=O)N1CCC(Oc2ccc(C(=O)NCCc3ccccn3)cc2)CC1 | 2.2 | -2.8 | -2.4 | 0.5 | 5.9 | -3.4 | nt
CC(C)Cn1c(O)c(/C=C2\C=NN=C2c2ccccc2)sc1=S | 9.3 | -1.2 | -11.9 | 59.1* | 4.2 | 1.9 | 60.8*
O=C(O)C1=CC[C@@H](c2ccc(Cl)cc2)N(S(=O)(=O)c2ccc(Cl)cc2)[C@H]1c1cccc(Cl)c1 | 10.0 | 2.8 | -1.8 | 56.4* | nt | 1.9 | 9.2
Cc1cc(C)c2c(c1)/C(=C/C(=O)c1ccc(Br)s1)C(=O)N2 | 12.5 | 3.4 | -5.6 | 57.8* | -5.7 | -0.5 | 68.3*
C[C@@H]1CN([C@H](C)CO)S(=O)(=O)c2ccc(Br)cc2O[C@H]1CN(C)C(=O)C1CCCCC1 | 2.4 | 4.8 | nt | nt | nt | -0.6 | nt
Oc1cccc(-c2nc3c4c(ncn3n2)-c2ccccc2CC42CCCC2)c1 | 17.4 | 1.0 | -11.9 | 43.5* | nt | -0.4 | 33.9
COc1ccc(-c2nc3c4c(ncn3n2)-c2ccccc2CC42CCCC2)cc1 | -1.4 | 0.1 | 7.2 | -2.0 | -8.6 | -0.8 | nt
O=c1c2ccccc2c(C=Nc2ccc(O)cc2)c(O)n1Cc1ccccc1 | -2.7 | -3.0 | 23.5 | 40.0 | 9.9 | 0.2 | 4.5

Screens from PubChem.
